Starred links: 1 amine or outer side, 2 acyl side, 3 side chain; linkers in the order of their positions; H or OH if unused. Positions of bridges follow the written chain, without caps; N, C: chain ends. Non-standard residues stand in square brackets, D forms with d. Residues, ends and D or L forms follow the SMILES beside them. Chains are numbered I, II in the order given. X1 = O=C([C@@H](CC[*:3])N[*:1])[*:2]; CH2 = C([*:1])[*:2]

Among the data in ChEMBL document CHEMBL1136830, “Design and synthesis of dimeric HIV-1 integrase inhibitory peptides” (Bioorg Med Chem Lett, 2003) are IC50 values, retold here.

For test [1], the target named is T1, Human immunodeficiency virus type 1 integrase (Human immunodeficiency virus 1, UniProt Q7ZJM1). Briefly: In vitro inhibitory activity against HIV-1 integrase enzyme 3'-end processing. In a few lines:
(§1)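 HIV-1 integrase (500 nM) pre-incubated with peptides for 20 min at room temperature in 50 mM MOPS pH 7.2, 7.5 mM NaCl, 7.5 mM MnCl2, 5% glycerol. The 3'-processing and strand-transfer reactions were then run by an earlier published method with these changes. IC50 values were reported for each step.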

Test [2] has as its target T1, Human immunodeficiency virus type 1 integrase. Nature of the test: In vitro inhibitory activity against HIV-1 integrase enzyme strand transfer process. The method, boiled down:
as §1

T1 sequence (Q7ZJM1 whole entry): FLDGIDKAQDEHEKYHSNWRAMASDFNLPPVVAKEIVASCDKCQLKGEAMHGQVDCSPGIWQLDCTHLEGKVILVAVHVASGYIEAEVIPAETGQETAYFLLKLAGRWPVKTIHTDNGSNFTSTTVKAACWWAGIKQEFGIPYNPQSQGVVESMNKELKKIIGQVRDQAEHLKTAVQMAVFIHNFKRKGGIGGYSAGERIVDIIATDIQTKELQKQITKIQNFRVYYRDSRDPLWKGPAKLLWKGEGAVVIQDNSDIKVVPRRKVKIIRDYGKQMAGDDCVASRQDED

For the molecule `NCCCC[C@H](NC(=O)[C@@H](CCSCC[C@@H](NC(=O)[C@@H](N)Cc1c[nH]cn1)C(=O)N[C@@H](CCCCN)C(=O)N[C@@H](Cc1ccccc1)C(=O)N[C@@H](Cc1c[nH]c2ccccc12)C(=O)N[C@@H](Cc1c[nH]c2ccccc12)C(N)=O)NC(=O)[C@@H](N)Cc1c[nH]cn1)C(=O)N[C@@H](Cc1ccccc1)C(=O)N[C@@H](Cc1c[nH]c2ccccc12)C(=O)N[C@@H](Cc1c[nH]c2ccccc12)C(N)=O`, the results for the IC50 in test [1] and in test [2] were 59 µM and 63 µM, respectively.
As to `NCCCC[C@H](NC(=O)[C@H](CSC[C@H](NC(=O)[C@@H](N)Cc1c[nH]cn1)C(=O)N[C@@H](CCCCN)C(=O)N[C@@H](Cc1ccccc1)C(=O)N[C@@H](Cc1c[nH]c2ccccc12)C(=O)N[C@@H](Cc1c[nH]c2ccccc12)C(N)=O)NC(=O)[C@@H](N)Cc1c[nH]cn1)C(=O)N[C@@H](Cc1ccccc1)C(=O)N[C@@H](Cc1c[nH]c2ccccc12)C(=O)N[C@@H](Cc1c[nH]c2ccccc12)C(N)=O`, the IC50 in test [1] is 67 µM; in test [2], 19 µM.
Consider `NCCCC[C@H](NC(=O)[C@H](CSCC[C@@H](NC(=O)[C@@H](N)Cc1c[nH]cn1)C(=O)N[C@@H](CCCCN)C(=O)N[C@@H](Cc1ccccc1)C(=O)N[C@@H](Cc1c[nH]c2ccccc12)C(=O)N[C@@H](Cc1c[nH]c2ccccc12)C(N)=O)NC(=O)[C@@H](N)Cc1c[nH]cn1)C(=O)N[C@@H](Cc1ccccc1)C(=O)N[C@@H](Cc1c[nH]c2ccccc12)C(=O)N[C@@H](Cc1c[nH]c2ccccc12)C(N)=O` (I: H-H[X1]KFWW-NH2 / II: H-HCKFWW-NH2; thioether I:2-II:2), for which the IC50 in test [1] was 77 µM; in test [2] it was 87 µM.
Turning to H-HCKFWW-NH2, the IC50 in test [1] was 102 µM; in test [2], 90 µM.
Consider `NCCCC[C@H](NC(=O)[C@H](CSSC[C@H](NC(=O)[C@@H](N)Cc1c[nH]cn1)C(=O)N[C@@H](CCCCN)C(=O)N[C@@H](Cc1ccccc1)C(=O)N[C@@H](Cc1c[nH]c2ccccc12)C(=O)N[C@@H](Cc1c[nH]c2ccccc12)C(N)=O)NC(=O)[C@@H](N)Cc1c[nH]cn1)C(=O)N[C@@H](Cc1ccccc1)C(=O)N[C@@H](Cc1c[nH]c2ccccc12)C(=O)N[C@@H](Cc1c[nH]c2ccccc12)C(N)=O` (I: H-HCKFWW-NH2 / II: H-HCKFWW-NH2; disulfide I:2-II:2), for which the IC50 is 81 µM in test [1] and 58 µM in test [2].
With `NCCCC[C@H](NC(=O)[C@H](CSCSC[C@H](NC(=O)[C@@H](N)Cc1c[nH]cn1)C(=O)N[C@@H](CCCCN)C(=O)N[C@@H](Cc1ccccc1)C(=O)N[C@@H](Cc1c[nH]c2ccccc12)C(=O)N[C@@H](Cc1c[nH]c2ccccc12)C(N)=O)NC(=O)[C@@H](N)Cc1c[nH]cn1)C(=O)N[C@@H](Cc1ccccc1)C(=O)N[C@@H](Cc1c[nH]c2ccccc12)C(=O)N[C@@H](Cc1c[nH]c2ccccc12)C(N)=O` (I: H-HCKFWW-NH2 / II: H-HCKFWW-NH2; linker I:2-II:2 via CH2), the IC50 worked out at 5.3 µM in test [1] and 6.5 µM in test [2].

What is called IC50 is the midpoint of a concentration-inhibition curve. Lower therefore signals greater potency in that assay.
